The term T/C denotes the result in the treated group divided by that in the control group, in per cent. The IC50 is the concentration that inhibits the measured activity by half. Read a high IC50 as a need for much substance.

The species entered for assay [1] is Mus musculus. In words: %T/C value measured in antitumor activity using murine P388 leukemia cells. It counts as functional. Put shortly:
(§1)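 Mice inoculated ip with P388 leukemia cells or the adriamycin-resistant subline P388/ADM. Drug activity expressed as T/C (%), i.e. mean survival days of the treated group over those of the control group, followed for 60 days. T/C >130% taken as significant. Optimal dose reported in mg/kg per injection.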

The species entered for assay [2] is Mus musculus. Kind of assay: %T/C value measured in antitumor activity using murine P388/ADM cells. It is filed as functional. The essentials: as §1
The species entered for assay [3] is Mus musculus. In words: Compound evaluated for optimal dose per injection against adriamycin resistant murine cell line (P388/ADM cells). It counts as functional. Put shortly:
as §1

Assay [4] is filed under the species Mus musculus. Kind of assay: Compound evaluated for optimal dose per injection against murine P388 leukemia cells. It is filed as functional. The essentials: as §1
In a further assay the target is Nucleic Acid. Kind of assay: Relative affinity for DNA binding. It counts as nucleic-acid assay.
The subject of assay [5] is Mus musculus. In words: Compound evaluated for optimal dose (mg/kg) per injection against murine P388 leukemia cells. It counts as functional. The essentials: as §1
Assay [6] is filed under the species Mus musculus. Kind of assay: %T/C value measured in antitumor activity using murine sarcoma 180 cells. It counts as functional. The essentials: (§2)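 Sarcoma 180 cells inoculated sc in mice. Drugs tested for antitumor activity, with the optimal dose given in mg/kg per injection. Activity expressed as treated versus control (T/C) value, and T/C <50% taken as effective.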

For assay [7], the species on record is Mus musculus. Kind of assay: %T/C value measured in antitumor activity using murine P388/ADM cells. It counts as functional. Put shortly: as §1
The species named for assay [8] is Mus musculus. Kind of assay: Compound evaluated for optimal dose per injection against murine sarcoma 180 cells. It counts as functional. Put shortly: as §2
For assay [9], the species on record is Mus musculus. Kind of assay: %T/C value measured in antitumor activity using murine sarcoma 180 tumor cells. It is filed as functional. The essentials:
as §2

As for `NCCCCNc1ccc2c(CNCCO)nn3c4cccc(O)c4c(=O)c1c23`, the T/C was 161% in the assay filed under Mus musculus [1] and 112% in the assay listed under Mus musculus [2]. Besides, the Optimal dose in the assay filed under Mus musculus [3] is 50 mg/kg; in the assay filed under Mus musculus [4], 25 mg/kg. The IC50 on Nucleic Acid stood at 190 nM.

In turn, `CN(C)CCNCc1nn2c3cccc(O)c3c(=O)c3c(NCCN(C)C)ccc1c32` gave an IC50 at Nucleic Acid of 160 nM.

With `NCCNc1ccc2c(CNCCCCO)nn3c4cccc(O)c4c(=O)c1c23`, the values for the T/C in the assay filed under Mus musculus [1] and in the assay filed under Mus musculus [2] were 146% and 126%, respectively. The figures for the Optimal dose in the assay with Mus musculus [5] and in the assay filed under Mus musculus [3] were 3.1 mg/kg and 6.3 mg/kg, respectively. At Nucleic Acid, this compound had a 50% inhibitory concentration (IC50) of 170 nM.

In turn, `NCCNCc1nn2c3ccccc3c(=O)c3c(NCCN)ccc1c32` showed a T/C in the assay listed under Mus musculus [1] of 150%. Besides, in the assay filed under Mus musculus [4], the Optimal dose was 38 mg/kg. Besides, the IC50 at Nucleic Acid was determined as 130 nM.

As to `CCNCc1nn2c3cccc(O)c3c(=O)c3c(NCCN(C)C)ccc1c32`, the results for the T/C in the assay filed under Mus musculus [1] and in the assay listed under Mus musculus [2] were 196% and 126%, respectively. Further, the Optimal dose in the assay listed under Mus musculus [3] and in the assay listed under Mus musculus [4] was 3.1 mg/kg each time. Moreover, the half-maximal inhibitory concentration (IC50) on Nucleic Acid was 110 nM.

As to `NCCCNc1ccc2c(CN3CCOCC3)nn3c4cccc(O)c4c(=O)c1c23`, the T/C in the assay listed under Mus musculus [6] is reported as 33%; in the assay listed under Mus musculus [1] it was over 278%; in the assay filed under Mus musculus [7] it was 115%. Moreover, the Optimal dose with Mus musculus [5], in the assay filed under Mus musculus [3] and in the assay listed under Mus musculus [8] was 13 mg/kg in each case. For the same compound, the IC50 at Nucleic Acid was found to be 890 nM.

In the assay listed under Mus musculus [1], `COc1cccc2c1c(=O)c1c(NCCN)ccc3c(CNCCN)nn2c31` registered a T/C of 139%. The compound further had an Optimal dose with Mus musculus [5] of 25 mg/kg. The same compound showed an IC50 on Nucleic Acid of 180 nM.

In the case of `CN(C)CCNc1ccc2c(CNCCO)nn3c4cccc(O)c4c(=O)c1c23`, the T/C is listed as 9% in the assay filed under Mus musculus [9], over 261% in the assay listed under Mus musculus [1] and 144% in the assay listed under Mus musculus [2]. Moreover, the Optimal dose is 3.1 mg/kg in the assay filed under Mus musculus [3], 6.3 mg/kg in the assay listed under Mus musculus [4] and 3.1 mg/kg in the assay listed under Mus musculus [8]. On Nucleic Acid, this compound showed an IC50 of 180 nM.

For `COc1cccc2c1C(=O)c1c(O)c3c(c(O)c1C2=O)C[C@@](O)(C(=O)CO)C[C@@H]3O[C@H]1C[C@H](N)[C@H](O)[C@H](C)O1` [DOXORUBICIN], the T/C in the assay filed under Mus musculus [6] is 31%; in the assay listed under Mus musculus [1], over 254%; in the assay filed under Mus musculus [7] it was 116%. Besides, the Optimal dose in the assay with Mus musculus [5], in the assay listed under Mus musculus [3] and in the assay filed under Mus musculus [8] was 7.5 mg/kg throughout.

As to `O=c1c2c(O)cccc2n2nc(CNCCO)c3ccc(NCCNCCO)c1c32`, the T/C in the assay filed under Mus musculus [9] is on record as 5%; in the assay filed under Mus musculus [1], over 208%; in the assay listed under Mus musculus [2], 145%. The Optimal dose was determined as 3.1 mg/kg in the assay on Mus musculus [5], 6.3 mg/kg in the assay filed under Mus musculus [3] and 12 mg/kg in the assay listed under Mus musculus [8]. The compound also gave an IC50 at Nucleic Acid of 140 nM.

`CN(C)CCNc1ccc2c(CN(CCO)CCO)nn3c4cccc(O)c4c(=O)c1c23`: the T/C in the assay filed under Mus musculus [9] is given as 42%; in the assay filed under Mus musculus [1] it was over 286%; in the assay listed under Mus musculus [7], 134%. Besides, the values for the Optimal dose in the assay on Mus musculus [5], in the assay listed under Mus musculus [3] and in the assay filed under Mus musculus [8] were 25 mg/kg, 25 mg/kg and 13 mg/kg, respectively. The compound also came in with an IC50 on Nucleic Acid of 420 nM.

For `NCCCNc1ccc2c(CNCCO)nn3c4cccc(O)c4c(=O)c1c23`, the T/C in the assay listed under Mus musculus [9] is given as 21%; in the assay filed under Mus musculus [1], over 230%; in the assay filed under Mus musculus [2], 156%. The Optimal dose in the assay listed under Mus musculus [3] amounted to 6.3 mg/kg; in the assay filed under Mus musculus [4], 13 mg/kg; in the assay listed under Mus musculus [8] it was 6 mg/kg. The IC50 at Nucleic Acid was determined as 130 nM.

In the case of `O=c1c2c(O)cccc2n2nc(CNCCO)c3ccc(NCCCO)c1c32`, the T/C in the assay filed under Mus musculus [1] is reported as 152%; in the assay listed under Mus musculus [2], 123%. The Optimal dose in the assay with Mus musculus [5] came to 13 mg/kg; in the assay listed under Mus musculus [3], 50 mg/kg. Moreover, the 50% inhibitory concentration (IC50) on Nucleic Acid was determined as 1050 nM.

The compound `COc1cccc2c1c(=O)c1c(NCCN(C)C)ccc3c(CNCCN(C)C)nn2c31` registered an IC50 at Nucleic Acid of 160 nM.

As for `NCCNc1ccc2c(CNCCO)nn3c4cccc(O)c4c(=O)c1c23`, the T/C in the assay listed under Mus musculus [6] is 6%; in the assay listed under Mus musculus [1], over 222%; in the assay listed under Mus musculus [2], 152%. Moreover, the Optimal dose was determined as 1.6 mg/kg in the assay listed under Mus musculus [3], 1.6 mg/kg in the assay listed under Mus musculus [4] and 6.3 mg/kg in the assay listed under Mus musculus [8]. Further, the IC50 on Nucleic Acid worked out at 140 nM.

Compound `CN(C)CCNCc1nn2c3ccccc3c(=O)c3c(NCCN(C)C)ccc1c32` yielded a 50% inhibitory concentration (IC50) at Nucleic Acid of 260 nM.

Take `NCCNc1ccc2c(CNCCCO)nn3c4cccc(O)c4c(=O)c1c23`: the T/C in the assay listed under Mus musculus [1] is over 181%; in the assay listed under Mus musculus [2], 146%. The Optimal dose in the assay on Mus musculus [5] and in the assay filed under Mus musculus [3] was 3.1 mg/kg throughout. The same compound came in with an IC50 at Nucleic Acid of 140 nM.

For `NCCNCc1nn2c3cccc(O)c3c(=O)c3c(NCCN)ccc1c32`, the results for the T/C in the assay listed under Mus musculus [9], in the assay listed under Mus musculus [1] and in the assay listed under Mus musculus [2] were 12%, over 254% and 138%, respectively. For the same compound, the Optimal dose in the assay filed under Mus musculus [3] came out at 13 mg/kg; in the assay listed under Mus musculus [4], 13 mg/kg; in the assay listed under Mus musculus [8], 25 mg/kg. Also, the IC50 at Nucleic Acid was 170 nM.

The values above are taken from ChEMBL document CHEMBL1127679, “6H-pyrazolo[4,5,1-de]acridin-6-ones as a novel class of antitumor agents. Synthesis and biological activity” (J Med Chem, 1994).
